Calls of active or inactive are those of the source. No cut-off for these calls is given here. Where only a bound is given, the exact number is not on record here.

Data on three substances can be found in ChEMBL document CHEMBL4145677, “Insights into the Mechanism of Antimicrobial Activity of Seven-Residue Peptides” (J Med Chem, 2018).

The subject of data set [1] is Escherichia coli. The experiment in a line: Antimicrobial activity against Escherichia coli DH5[alpha] incubated for 4 hrs by microdilution broth assay. It is filed as functional. A digest of the protocol: (§1)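 Bacteria grown in nutrient broth at 310K. Mid-log cells washed thrice and resuspended in 10 mM phosphate buffer pH 7.4 at 10^5 CFU/mL. Exposed to peptide 1–100 µM for 4 h at 310K, then medium added and grown overnight with shaking. Growth read at A630, normalized to 10 µM polymyxin B control. MIC90% is the concentration giving 90% growth inhibition; triplicates.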
For orientation: Dilution methods test growth across graded concentrations, often in twofold steps.

In a further data set the test system is Pseudomonas aeruginosa. Put plainly: Antimicrobial activity against Pseudomonas aeruginosa incubated for 4 hrs by microdilution broth assay. The class given is functional. In a few lines: as §1
The next data set concerns Klebsiella pneumoniae. The experiment in a line: Antimicrobial activity against Klebsiella pneumoniae incubated for 4 hrs by microdilution broth assay. It is filed as functional. A digest of the protocol:
as §1

Another data set has as its system Salmonella typhi. Put plainly: Antimicrobial activity against Salmonella typhi Ty2 incubated for 4 hrs by microdilution broth assay. It is filed as functional, Salmonella enterica subsp. enterica serovar Typhi str. Ty2. To be noted: Salmonella enterica.
A further data set has as its system Staphylococcus aureus. Put plainly: Antimicrobial activity against Staphylococcus aureus incubated for 4 hrs by microdilution broth assay. It is filed as functional. In a few lines:
as §1

Data set [2] relates to Candida albicans. The experiment in a line: Antimicrobial activity against Candida albicans incubated for 4 hrs by microdilution broth assay. The class given is functional. A digest of the protocol:
(§2)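 Yeasts grown in YPDU at 301K. Mid-log cells washed thrice and resuspended in 10 mM phosphate buffer pH 7.4 at 10^5 CFU/mL. Exposed to peptide 1–100 µM for 4 h at 301K, then medium added and grown overnight with shaking. Growth read at A630, normalized to 10 µM polymyxin B control. MIC90% is the concentration giving 90% growth inhibition; triplicates.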

Data set [3] deals with Cryptococcus neoformans. Put plainly: Antimicrobial activity against Cryptococcus neoformans var. grubii incubated for 4 hrs by microdilution broth assay. The class given is functional. A digest of the protocol:
as §2

The test system of data set [4] is Candida albicans. Put plainly: Antimicrobial activity against Candida albicans assessed as induction of microbial killing in presence of 150 mM NaCl measured after overnight recovery by microdilution broth assay. The class given is functional. A digest of the protocol:
(§3)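 Washed mid-log cells in 10 mM phosphate buffer pH 7.4 with 150 mM NaCl, 10^5 CFU/mL; C. albicans grown in YPDU. Peptide 1–100 µM, 4 h at 301K, then medium added and grown overnight with shaking; A630 read. Polymyxin B 10 µM positive control; percent killing reported as MIC50%; triplicates.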

Data set [5] concerns Cryptococcus neoformans. Put plainly: Antimicrobial activity against Cryptococcus neoformans var. grubii assessed as induction of microbial killing in presence of 150 mM NaCl measured after overnight recovery by microdilution broth assay. The class given is functional. A digest of the protocol:
as §3

In another data set the test system is Erythrocyte. The experiment in a line: Hemolytic activity in human erythrocytes at 1 to 200 uM after 4 hrs by. The class given is ADME, cell-based. In a few lines:
(§4)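 Fresh EDTA-anticoagulated human blood; erythrocytes washed thrice in PBS pH 7.4, 2×10^8 cells/mL, mixed with equal volume of peptide up to 200 µM, shaken at 310K for 1 h and 4 h. Supernatant absorbance at 414 nm measured, normalized to 2% Triton X-100 as 100% lysis; triplicates.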

The nature of data set [6]: Hemolytic activity in human erythrocytes assessed as heme release at 1 to 200 uM after 4 hrs by. The class given is ADME, cell-based, Erythrocyte. The conditions noted are these: read-out: Activity. A digest of the protocol:
as §4

The subject of data set [7] is HEK293. Put plainly: Toxicity in HEK293 cells assessed as reduction in cell viability at 2 to 100 uM incubated for 24 hrs by MTT assay. It is filed as cell-based. The conditions noted are these: human, hek293, 24 h. A digest of the protocol: (§5)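 HEK-293 cells kept in DMEM with 10% FBS and 1% penicillin/streptomycin, 310K, 5% CO2. Seeded at 10^4 cells/well and grown overnight, then exposed to peptide 0–100 µM for 24 h. MTT at 0.3 mg/mL for 3 h, formazan dissolved in DMSO, read at 570 nm; triplicates.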

For data set [8], the system named is HEK293. Put plainly: Toxicity in HEK293 cells assessed as reduction in cell viability at =>100 uM incubated for 24 hrs by MTT assay. It is filed as cell-based. The conditions noted are these: human, hek293, 24 h. A digest of the protocol:
as §5
Background: Tetrazolium dyes change colour on reduction, which living cells bring about.

Data set [9] deals with Lipid bilayer. The experiment in a line: Induction of cell permeabilization in calcein-entrapped 3:1 DOPE/DOPG large unilamellar vesicles by calcein leakage assay. In a few lines: (§6)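 LUVs of DOPE/DOPG 3:1 loaded with 70 mM calcein in 10 mM Tris pH 7.4, extruded through 100-nm filters, free dye removed by spin column. Liposomes at 20 µM in 10 mM Tris, 100 mM NaCl pH 7.4, 298K. Peptide added stepwise; emission at 520 nm read 5 min after each addition. Leakage = (F−Fo)/(FT−Fo)×100, with 0.1% Triton X-100 as FT; triplicates.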

The subject of data set [10] is Lipid bilayer. The experiment in a line: Induction of cell permeabilization in calcein-entrapped 3:1 DOPE/DOPG large unilamellar vesicles at 30 uM by calcein leakage assay. A digest of the protocol:
as §6

The test system of data set [11] is Lipid bilayer. The experiment in a line: Induction of cell permeabilization in calcein-entrapped 3:1 DOPE/DOPG large unilamellar vesicles at 1 to 50 uM by calcein leakage assay. In a few lines: as §6
Data set [12] deals with Escherichia coli. The experiment in a line: Induction of bacteriolysis in Escherichia coli DH5[alpha] assessed as induction of cell wall shrinkage at 1 to 5 times MIC90 by scanning electron microscopy. It is filed as functional, organism-based.
Data set [13] deals with Escherichia coli. Put plainly: Induction of bacteriolysis in Escherichia coli DH5[alpha] assessed as induction of intracellular material leakage at 1 to 5 times MIC90 by scanning electron microscopy. The class given is functional, organism-based.
The test system of data set [14] is Escherichia coli. Put plainly: Induction of bacteriolysis in Escherichia coli DH5[alpha] assessed as induction of distorted cell morphology at 1 times MIC90 by scanning electron microscopy. It is filed as functional, organism-based.
Data set [15] relates to Escherichia coli. The experiment in a line: Induction of bacteriolysis in Escherichia coli DH5[alpha] assessed as induction of dents and membrane blebbing at 1 times MIC90 by scanning electron microscopy. It is filed as functional, organism-based.
The subject of data set [16] is Escherichia coli. The experiment in a line: Induction of bacteriolysis in Escherichia coli DH5[alpha] assessed as induction of non-uniform cell debris with leaked intracellular material at 5 times MIC90 by scanning electron microscopy. It is filed as functional, organism-based.
Data set [17] concerns Cryptococcus neoformans. The experiment in a line: Induction of cell membrane permeabilization in Cryptococcus neoformans var. grubii at 0.5 mM by […] cell NMR spectroscopy. The class given is functional, organism-based.
Data set [18] deals with Cryptococcus neoformans. Put plainly: Induction of cell death in Cryptococcus neoformans var. grubii at 0.5 mM after 1 hr by […] cell NMR spectroscopy. It is filed as functional, organism-based.
Data set [19] deals with Cryptococcus neoformans. Put plainly: Induction of cell membrane permeabilization in Cryptococcus neoformans var. grubii assessed as release of metabolites at 0.5 mM by […] cell NMR spectroscopy. The class given is functional, organism-based.
The nature of data set [20]: Binding affinity to SDS by circular dichroism spectroscopy. A digest of the protocol:
(§7)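 Far-UV CD, 250–190 nm, 1-mm quartz cuvette, 100 nm/min, 0.5 nm interval, 3 scans averaged, 298K. Peptide at 25 µM final in deionized water or with 30 mM SDS or DPC micelles.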

Data set [21] can be described thus: Binding affinity to DPC micelle by circular dichroism spectroscopy. A digest of the protocol: as §7
For orientation: Circular dichroism is widely used to follow secondary structure.

Data set [22] is described as follows: Binding affinity to d25-SDS micelles by 1H NMR spectroscopy.
Data set [23] can be described thus: Binding affinity to SDS micelle in presence of MnCl2 by PRE NMR spectroscopy.
The nature of data set [24]: Binding affinity to DPC micelle in presence of MnCl2 by PRE NMR spectroscopy.
The subject of data set [25] is Escherichia coli. Put plainly: Induction of bacteriolysis in Escherichia coli DH5[alpha] assessed as induction of morphological changes at 100 uM by scanning electron microscopy. It is filed as functional, organism-based.
In data set [26] the test system is Cryptococcus neoformans. The experiment in a line: Induction of cell membrane permeabilization in Cryptococcus neoformans var. grubii at 0.5 mM after 2 hrs by […] cell NMR spectroscopy. It is filed as functional, organism-based.
For data set [27], the system named is Cryptococcus neoformans. The experiment in a line: Induction of cell death in Cryptococcus neoformans var. grubii at 0.5 mM after 2 hrs by […] cell NMR spectroscopy. It is filed as functional, organism-based.
Data set [28] deals with Cryptococcus neoformans. Put plainly: Induction of cell membrane permeabilization in Cryptococcus neoformans var. grubii assessed as release of metabolites at 0.5 mM after 2 hrs by […] cell NMR spectroscopy. It is filed as functional, organism-based.
Data set [29] has as its system Lipid bilayer. The experiment in a line: Induction of cell permeabilization in calcein-entrapped 3:1 DOPE/DOPG large unilamellar vesicles at 50 uM measured over period of 7200 secs by calcein leakage assay. In a few lines: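 Calcein-loaded 3:1 DOPE/DOPG LUVs, 20 µM in 10 mM Tris, 100 mM NaCl pH 7.4, exposed to 50 µM peptide. Emission at 520 nm followed over time at 298K, with a liposome-only control monitored for 2 h.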

Regarding H-LKWLKKL-NH2, the MIC90 (in general, an inhibitory concentration at the 90% level, which refers to growth in some studies and to a panel of isolates in others) in the data set on Escherichia coli [1] is 50 µM; in the data set on Pseudomonas aeruginosa, 50 µM; in the data set on Klebsiella pneumoniae it was 50 µM; in the data set on Salmonella typhi it was 15 µM; in the data set with Staphylococcus aureus, 50 µM; in the data set on Candida albicans [2] it was 50 µM. In the data set on Cryptococcus neoformans [3], this substance gave an MIC90 of 25 µM. The MIC50 in the data set on Candida albicans [4] and with Cryptococcus neoformans [5] was 50 µM each time. Besides, the Activity entry is “Non-Toxic” with Erythrocyte; “Non-Toxic” in the data set with HEK293 [7]; less than 10% with HEK293 [8]; “Dose-dependent effect” with Lipid bilayer [9]; 27% in the data set on Lipid bilayer [10]; 37% in the data set with Lipid bilayer [11]. Further, in data set [6], the hemolysis at 4 h, up to 200 µM was less than 10%. In addition, the result with Escherichia coli [12], in the data set on Escherichia coli [13], in the data set with Escherichia coli [14], in the data set on Escherichia coli [15], with Escherichia coli [16] and with Cryptococcus neoformans [17] was Active. Also, the result (in the data set on Cryptococcus neoformans [18]; with Cryptococcus neoformans [19]; in [22]; in data set [23]) was Active. For the same substance, the outcome in [20], in data set [21] and in data set [24] was inactive.

For H-LKLLRKL-OH, the outcome in the data set on Escherichia coli [25], in the data set on Cryptococcus neoformans [26], in the data set on Cryptococcus neoformans [27] and in the data set on Cryptococcus neoformans [28] was inactive.

In the case of H-LRWLRRL-NH2, the MIC90 against Escherichia coli [1] was found to be 10 µM; against Pseudomonas aeruginosa, 10 µM; in the data set with Klebsiella pneumoniae, 15 µM; with Salmonella typhi, 7.5 µM; in the data set on Staphylococcus aureus, 50 µM; in the data set with Candida albicans [2] it was 50 µM. The MIC90 in the data set on Cryptococcus neoformans [3] was found to be 15 µM. Moreover, the MIC50 in the data set with Candida albicans [4] and in the data set with Cryptococcus neoformans [5] was 25 µM each time. The Activity entry in the data set on Erythrocyte was “Non-Toxic”; with HEK293 [7] it was “Non-Toxic”; with HEK293 [8] it was less than 10%; in the data set on Lipid bilayer [9], “Dose-dependent effect”; with Lipid bilayer [10] it was 45%; in the data set with Lipid bilayer [11], 57%. Further, the hemolysis at 4 h, up to 200 µM in [6] is less than 10%. For the same substance, the result with Lipid bilayer [29], with Escherichia coli [12], with Escherichia coli [13], in the data set with Escherichia coli [14], with Escherichia coli [15] and in the data set on Escherichia coli [16] was Active. In addition, the outcome (with Cryptococcus neoformans [17]; with Cryptococcus neoformans [18]; with Cryptococcus neoformans [19]; in data set [22]) was Active. Moreover, the outcome in data set [20], in data set [21], in data set [23] and in data set [24] was inactive.
